According to ChEMBL document CHEMBL4513216, “Probing the Open Global Health Chemical Diversity Library for Multistage-Active Starting Points for Next-Generation Antimalarials” (ACS Infect Dis, 2020):

assay: Toxicity liver stage against HepG2, at 10uM; type: cell-based; parameters: test concentration 10 uM, cell line HepG2-A16-CD81EGFP; details: human, HepG2-A16-CD81EGFP cells; read-out: INHIBITION
How it was run: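 Uninfected HepG2-A16-CD81EGFP cells, 3 × 10^3 per well, 1536-well, plated on prespotted compound at 10 μM final, parasite-free screening media added to match infected plates; puromycin 10 μM positive, DMSO 0.5% negative; run in parallel with 48 h PbLuc assay at 37 °C, 5% CO2; viability by CellTiter-Glo luminescence, normalized to controls.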

Row | Structure (SMILES) | cytotoxicity at 10 µM [%]
1 | CCC1(C)Cc2ccccc2-c2nc(NCCCO)nc(O)c21 (configuration not stated) | 5.42
2 | Cc1noc([C@@H]2C[C@H](NS(=O)(=O)Cc3ccccc3)CN2C)n1 | 4.5
3 | Fc1ccc2nc([C@H]3CCNC3)[nH]c2c1 | 9.21
4 | Cc1nn(C2CCS(=O)(=O)C2)c(O)c1Cc1cccc(Cl)c1 (configuration not stated) | -46.9
5 | Cc1ccc(S(=O)(=O)N(C)c2ccsc2C(=O)NCC(C)C)cc1 | 10.6
6 | CN(C)C(=O)c1nnn(-c2ccc(Br)cc2)n1 | 7.5
7 | CO[C@@H]1CCN(c2ncc(F)cn2)[C@H]1Cc1cnn(C)c1 | -2.63
8 | Cc1nc(-c2ccccc2)cc2nn(CC(N)=O)c(=O)n12 | 0.301
9 | O=C(Cc1ccc2c(c1)OCC2)Nc1nc(C(F)(F)F)n[nH]1 | 2.98
10 | COC(=O)c1sc2nc3c(c(C(F)(F)F)c2c1N)CN(C(C)=O)CC3 | -8.18
11 | NC(=O)C1CCN(C(=O)c2cc(-n3cnnn3)ccc2Cl)CC1 | 12.4
12 | O=C(c1cc(-n2cnnn2)ccc1Cl)N1CCC2(CC1)OCCO2 | -1.66
13 | CN(C)c1nc2n(c(=O)n1)CCN2C(=O)Nc1ccc(Cl)c(Cl)c1 | 9.76
14 | CCS(=O)(=O)Nc1ccc2oc(C)c(C(C)=O)c2c1 | 7.13
15 | OC1(CN2CCC(Cc3ncccn3)CC2)CCOCC1 | 16.6
16 | Cc1ccnc(C2CN(c3ccnc(C)n3)C2)n1 | -2.4
17 | CCn1cc(S(=O)(=O)N2CCCC3(CC=CNC3=O)C2)cn1 (configuration not stated) | -2.92
18 | O=C(c1cc2c(s1)CCC2)N1CCC(c2cnccn2)CC1 | -2.34
19 | Cc1nc(C2CCCCN2C(=O)c2ccccc2)ncc1C(=O)N(C)C (configuration not stated) | 1.9
20 | Nc1cc(N2CCCC2c2cnccn2)ncn1 (configuration not stated) | 0.153
21 | CN1CC(=O)N(c2ccccc2)Cc2c(NC3CC3)ncnc21 | 6.86

Row | Structure (SMILES) | cytotoxicity at 10 µM [%]
22 | O=C1CC2(CCN(C(=O)C3CCCCC3)C2)Nc2ccccc2N1 (configuration not stated) | 9.13
23 | Cn1nc(C2CCCN2)c2c(C(=O)NCC(F)(F)F)cc(C3CC3)nc21 (configuration not stated) | 13.1
24 | CS(=O)(=O)N1CC2(CCCN(C3COC3)C2)Cc2ccccc21 (configuration not stated) | 5.15
25 | OCc1cn(Cc2cccc(F)c2)nn1 | 8.95
26 | COc1cccc(C(C)N2CCN(S(C)(=O)=O)CC2)c1 (configuration not stated) | -8.42
27 | Cn1ccc(CS(=O)(=O)Cc2ccccc2)cc1=O | 6.02
28 | CCc1noc(CNc2ccc(CC(=O)N3CCSCC3)cc2)n1 | 3.73
29 | CC(Nc1ccc(C(F)(F)F)cc1C#N)c1cccc(S(N)(=O)=O)c1 (configuration not stated) | -3.09
30 | O=C(c1cc(C2CC2)nc2onc(-c3ccccc3)c12)N1CC[C@H](O)C1 | -40.4
31 | Cc1nc2c(C#N)cnn2c(C)c1CCC(=O)N(C)C1CC1 | -47.2
32 | CCc1nsc(N2CCC3(CC2)OCCO3)n1 | 2.24
33 | COCc1noc(Cc2c(C)nn(C)c2C)n1 | 7
34 | CS(=O)(=O)c1nccn1Cc1ccc(F)cc1Cl | -4.99
35 | CC(C)(C)C(=O)N1CCN(C(=O)Nc2cnn(CC(F)F)c2)CC1 | 9.62
36 | CC(NC(=O)CN1CCCC1=O)c1ccc(Cl)s1 (configuration not stated) | -6.45
37 | COCC(=O)NCCc1ccc(Cl)s1 | 13.4
38 | Cc1cc(CCC(=O)N2CC[C@H](O)C2)ccc1Br | 2.35
39 | CCn1nc2c(cc1=O)CN(Cc1nc3ccccc3c(=O)[nH]1)CC2 | -4.71
40 | Cc1ccc(NC(=O)N2CCOC(C)C2)cc1Cl (configuration not stated) | -6.78
41 | O=C(CC1CC1)N1CCCn2nnc(CNc3ncccn3)c2C1 | -0.802
42 | CCc1ncnc2c1CCN(S(=O)(=O)c1ccccc1)CC2 | -96.8

Row | Structure (SMILES) | cytotoxicity at 10 µM [%]
43 | CC(C)NC(=O)N1CCC2(CC(=O)N(c3ccccc3)C2)C1 (configuration not stated) | -2.59
44 | CC(=O)NCC(=O)N1Cc2nccn2CC(CN2CCCC2)C1 (configuration not stated) | 2.34
45 | CC(=O)c1cnc(N(C)Cc2cc(C)cc(C)n2)nc1C | 8.81
46 | Cc1cnc(C)c(-c2cc(O)c3c(c2)CN(c2nccs2)CCO3)n1 | 1.08
47 | COc1ccc(CC(=O)N2CC[C@@]3(O)CCNC[C@H]3C2)c(OC)c1 | 4.26
48 | CCCN(Cc1cccnc1)C(=O)C1CCN(Cc2ccco2)CC1 | 0.376
49 | CN1CCC2(CCN(S(=O)(=O)c3ccc(-c4cnco4)s3)CC2)C1 | -0.0395
50 | CN1CC(c2ccccc2)CC12CCN(C(=O)c1ccc(Cl)cn1)CC2 (configuration not stated) | 3.62
51 | C=C(C)COc1cccc(CNCc2nc3ccccc3c(=O)[nH]2)c1 | -40.9
52 | CCC(C(=O)NCc1ccncc1)N(c1cccc(Cl)c1)S(C)(=O)=O (configuration not stated) | -4.31
53 | CC(C)(CO)NC(=O)C1CCC(=O)N(Cc2ccc(Cl)cc2)C1 (configuration not stated) | -6.14
54 | C[C@@H]1CN(C(=O)c2cnc(C3CC3)nc2)CC[C@@]1(O)C1CCOCC1 | -13.9
55 | CN(Cc1ccc(F)cc1)CC1(O)CCCN(CC(C)(C)C)C1=O (configuration not stated) | -9.35
56 | CCc1ccccc1CN1CC[C@@H](NC(=O)c2cccnc2)[C@H](O)C1 | -9.67
57 | CN(C)C(=O)CCC(=O)NCc1cccnc1-n1cnc2ccccc21 | -3.97
58 | CN(C)Cc1nnc(C2CCN(C(=O)CCc3cccs3)CC2)n1C | -15.9
59 | COCCN1CCN(C(C)c2nc(C3CC3)no2)CC1 (configuration not stated) | -8.36
60 | CCC(O)CN1CCN(C(=O)Cc2ccc(C)nc2)CC1 (configuration not stated) | -9.24
61 | Cc1noc(Cl)c1CCC(=O)N1CCN(c2ncccn2)CC1 | -2.01
62 | Cc1nc(C2CCCN2Cc2nnc(C3CC3)o2)no1 (configuration not stated) | -5.97
63 | COc1ccc(-c2noc(CN3CCOCC3C)n2)cc1OC (configuration not stated) | -7.3

Row | Structure (SMILES) | cytotoxicity at 10 µM [%]
64 | Cn1cc(C(=O)NC2CCN(C(=O)NCC3CCSCC3)CC2)cn1 | 4.02
65 | COc1ccc(CNC(=O)NC(C)Cn2cccn2)cc1O (configuration not stated) | -3.1
66 | CC(O)CN(CC(=O)NC(=O)NC1CC1)c1ccccc1 (configuration not stated) | -2.14
67 | Clc1cccnc1OC1CCNCC1 | -10.9
68 | Cc1c(C)n(CC(O)CN2CCN(CCO)CC2)c2c(Cl)cccc12 (configuration not stated) | -12.9
69 | CN1C(=O)CCC12CCC(NC(=O)NCc1cccnc1)CC2 (configuration not stated) | -99.8
70 | Cc1c(Br)cccc1C(=O)NCCC1CCCNC1 (configuration not stated) | -11.7
71 | Cn1ccnc1CN1CCC2(CC1)CC(NC(=O)c1ccccn1)CO2 (configuration not stated) | -2.05
72 | Cc1ccc(CN2CCOC3(CCCN(C(=O)c4ccco4)C3)C2)s1 (configuration not stated) | -10.3
73 | Fc1cccc(CN2C[C@@H]3CN(c4ncccn4)C[C@@H]3C2)c1 | 6.81
74 | COc1ccc(CN2C[C@H]3C[C@H](CN(C)C)O[C@H]3C2)cc1 | -7.4
75 | Cc1occc1C(=O)N1CCC2(CCN(C(=O)c3cccnc3)C2)CC1 | -88.1
76 | O=S(=O)(c1cccs1)N1CC[C@H](O)[C@@H]1Cc1ccncc1 | 3.19
77 | CN(Cc1cccnc1)Cc1cncc2c1CCN(Cc1ccoc1)C2 | -100
78 | O=C(C1CCCO1)N1C[C@@H]2CCN(c3cnccn3)C[C@@H]2C1 (some centres not stated) | -0.832
79 | Cc1noc(C)c1C(=O)N1CCOC2(COCCN(C(C)C)C2)C1 (configuration not stated) | 2.71
80 | CN1CCO[C@@H]2CN(S(=O)(=O)c3cccs3)CC[C@@H]2C1 | 11.7
81 | CO[C@H]1CCN(Cc2c(C)noc2C)[C@@H]2CN(Cc3cccnc3)C[C@H]12 | 5.55
82 | Cc1n[nH]cc1CNCc1ccnc(OCC(F)(F)F)c1 | 5.33
